Source: ChEMBL document CHEMBL1153046, “Synthesis and antitumor activity of substituted triazolo[4,3-a]pyrimidin-6-sulfonamide with an incorporated thiazolidinone moiety” (2009)

Columns and labels:
Type in all cases: functional
SK-OV-3 = assay: Growth inhibition of human SKOV3 cells after 48 hrs by sulforhodamine B assay; conditions: SK-OV-3, 48 h
Method in brief: (§1)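 NCI 60-cell-line panel. Cells are grown in RPMI1640 with 5% fetal calf serum and 2 mM L-glutamine, seeded at a density set by growth characteristics, and preincubated 24 h. Compound is tested at a minimum of five concentrations at 10-fold dilution, with 48 h continuous exposure. Viability is read by sulforhodamine B protein assay. GI50, TGI and LC50 come from dose-response curves.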

NCI-H460 = assay: Antiproliferative activity against human NCI-H460 cells assessed as cell growth at 100 uM after 48 hrs by alamar blue assay; conditions: NCI-H460, 48 h, read-out: Activity
Method in brief: (§2)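 NCI three-cell-line primary screen. Cells are seeded and preincubated in microtiter plates. Compound is added at a single 10^-4 M concentration and cultures are incubated 48 h. The end-point is read with alamar blue. Results are given as percent growth relative to untreated control cells.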

OVCAR-5 = assay: Growth inhibition of human OVCAR5 cells after 48 hrs by sulforhodamine B assay; conditions: OVCAR-5, 48 h; method in brief: as §1
TK-10 = assay: Growth inhibition of human TK10 cells after 48 hrs by sulforhodamine B assay; conditions: TK-10, 48 h
Method in brief: (§3)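 NCI 60-cell-line panel (nine cancer types), with cells grown in RPMI1640 plus 5% fetal calf serum and 2 mM L-glutamine. Cells are seeded at a density that depends on the line and preincubated 24 h. Compounds are then applied at a minimum of five 10-fold dilutions over a 5-log range with 48 h continuous exposure. Viability is read by SRB protein assay, and GI50 is derived from dose-response curves in units of 10^-5 M.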

PC-3 = assay: Growth inhibition of human PC3 cells after 48 hrs by sulforhodamine B assay; conditions: PC-3, 48 h; method in brief: as §1
786-0 = assay: Growth inhibition of human 786-0 cells after 48 hrs by sulforhodamine B assay; conditions: 786-0, 48 h; method in brief: as §1
LOX IMVI = assay: Growth inhibition of human LOXIMVI cells after 48 hrs by sulforhodamine B assay; method in brief: as §1
SK-MEL-28 = assay: Growth inhibition of human SK-MEL-28 cells after 48 hrs by sulforhodamine B assay; conditions: SK-MEL-28, 48 h; method in brief: as §1
HOP-92 = assay: Growth inhibition of human HOP92 cells after 48 hrs by sulforhodamine B assay; conditions: HOP-92, 48 h; method in brief: as §1
SNB-75 = assay: Growth inhibition of human SNB75 cells after 48 hrs by sulforhodamine B assay; conditions: SNB-75, 48 h; method in brief: as §3
SW-620 = assay: Growth inhibition of human SW620 cells after 48 hrs by sulforhodamine B assay; conditions: SW-620, 48 h; method in brief: as §3
UO-31 = assay: Growth inhibition of human UO31 cells after 48 hrs by sulforhodamine B assay; conditions: UO-31, 48 h; method in brief: as §3
OVCAR-3 = assay: Growth inhibition of human OVCAR-3 cells after 48 hrs by sulforhodamine B assay; conditions: OVCAR-3, 48 h; method in brief: as §1
BT-549 = assay: Growth inhibition of human BT549 cells after 48 hrs by sulforhodamine B assay; conditions: BT-549, 48 h; method in brief: as §1
MCF7 = assay: Antiproliferative activity against human MCF7 cells assessed as cell growth at 100 uM after 48 hrs by alamar blue assay; conditions: MCF7, 48 h, read-out: Activity; method in brief: as §2
NCI/ADR-RES = assay: Growth inhibition of human NCI/ADR-RES cells after 48 hrs by sulforhodamine B assay; method in brief: as §1
SK-MEL-5 = assay: Growth inhibition of human SK-MEL-5 cells after 48 hrs by sulforhodamine B assay; conditions: SK-MEL-5, 48 h; method in brief: as §1
T47D = assay: Growth inhibition of human T47D cells after 48 hrs by sulforhodamine B assay; method in brief: as §3
OVCAR-4 = assay: Growth inhibition of human OVCAR4 cells after 48 hrs by sulforhodamine B assay; conditions: OVCAR-4, 48 h; method in brief: as §1
UACC-62 = assay: Growth inhibition of human UACC62 cells after 48 hrs by sulforhodamine B assay; conditions: UACC-62, 48 h; method in brief: as §3
NCI-H23 = assay: Growth inhibition of human NCI-H23 cells after 48 hrs by sulforhodamine B assay; conditions: NCI-H23, 48 h; method in brief: as §1
ACHN = assay: Growth inhibition of human ACHN cells after 48 hrs by sulforhodamine B assay; method in brief: as §1
NCI-H522 = assay: Growth inhibition of human NCI-H522 cells after 48 hrs by sulforhodamine B assay; conditions: NCI-H522, 48 h; method in brief: as §1
SR = assay: Growth inhibition of human SR cells after 48 hrs by sulforhodamine B assay; method in brief: as §3
SF-268 [1] = assay: Antiproliferative activity against human SF268 cells assessed as cell growth at 100 uM after 48 hrs by alamar blue assay; conditions: SF-268, 48 h, read-out: Activity; method in brief: as §2
CAKI-1 = assay: Growth inhibition of human Caki1 cells after 48 hrs by sulforhodamine B assay; conditions: CAKI-1, 48 h; method in brief: as §1
HOP-62 = assay: Growth inhibition of human HOP62 cells after 48 hrs by sulforhodamine B assay; conditions: HOP-62, 48 h; method in brief: as §1
M14 = assay: Growth inhibition of human M14 cells after 48 hrs by sulforhodamine B assay; conditions: M14, 48 h; method in brief: as §1
SN12C = assay: Growth inhibition of human SN12C cells after 48 hrs by sulforhodamine B assay; method in brief: as §1
HCT-15 = assay: Growth inhibition of human HCT15 cells after 48 hrs by sulforhodamine B assay; conditions: HCT-15, 48 h; method in brief: as §1
SF-268 [2] = assay: Growth inhibition of human SF268 cells after 48 hrs by sulforhodamine B assay; conditions: SF-268, 48 h; method in brief: as §1
[3] = read-out: LC50 (the source's name)

COc1ccc(/C=N/c2nc3[nH]nc(C)n3c(=O)c2S(=O)(=O)NN2C(=O)C(CN3CCOCC3)SC2c2ccc(OC)cc2)cc1 (stereo not given)
GI50 (SK-OV-3): > 100 µM | TGI (SK-OV-3): > 100 µM | growth at 100 µM (NCI-H460): 16% | GI50 (OVCAR-5): > 100 µM | LC50 (concentration causing 50% net cell kill) (OVCAR-5): > 100 µM | TGI (OVCAR-5): > 100 µM | GI50 (TK-10): 40.1 µM | LC50 (TK-10): > 100 µM | TGI (TK-10): > 100 µM | GI50 (PC-3): 24.6 µM | LC50 (concentration killing 50% of cells) (PC-3): > 100 µM | TGI (PC-3): > 100 µM | GI50 (786-0): 67.1 µM | TGI (786-0): > 100 µM | CC50 (786-0; [3]): > 100 µM | GI50 (LOX IMVI): 21.6 µM | TGI (LOX IMVI): 62.4 µM | GI50 (SK-MEL-28): > 100 µM | TGI (SK-MEL-28): > 100 µM | GI50 (HOP-92): 36.3 µM | LC50 (HOP-92): > 100 µM | TGI (HOP-92): > 100 µM | GI50 (SNB-75): 57.3 µM | TGI (SNB-75): > 100 µM | GI50 (SW-620): 47.1 µM | GI50 (UO-31): 39.6 µM | LC50 (UO-31): > 100 µM | TGI (UO-31): > 100 µM | GI50 (OVCAR-3): 22.5 µM | LC50 (concentration killing 50% of cells) (OVCAR-3): > 100 µM | TGI (OVCAR-3): 60.5 µM | GI50 (BT-549): > 100 µM | TGI (BT-549): > 100 µM | growth at 100 µM (MCF7): 64% | GI50 (NCI/ADR-RES): 43.1 µM | TGI (NCI/ADR-RES): > 100 µM | GI50 (SK-MEL-5): 19 µM | TGI (SK-MEL-5): > 100 µM | CC50 (SK-MEL-5; [3]): > 100 µM | GI50 (T47D): > 100 µM | TGI (T47D): > 100 µM | GI50 (OVCAR-4): 94.4 µM | LC50 (OVCAR-4): > 100 µM | TGI (OVCAR-4): > 100 µM | GI50 (UACC-62): 25.4 µM | TGI (UACC-62): > 100 µM | CC50 (UACC-62; [3]): > 100 µM | GI50 (NCI-H23): 87.8 µM | TGI (NCI-H23): > 100 µM | GI50 (ACHN): 23.1 µM | TGI (ACHN): 92.6 µM | CC50 (ACHN; [3]): > 100 µM | GI50 (NCI-H522): 32.5 µM | TGI (NCI-H522): > 100 µM | GI50 (SR): 11.7 µM | LC50 (concentration killing 50% of cells) (SR): 71.5 µM | TGI (SR): 28.9 µM | growth at 100 µM (SF-268 [1]): 75% | GI50 (CAKI-1): 43.3 µM | LC50 (50% lethal concentration) (CAKI-1): > 100 µM | TGI (CAKI-1): > 100 µM | GI50 (HOP-62): 86.6 µM | LC50 (HOP-62): > 100 µM | TGI (HOP-62): > 100 µM | GI50 (M14): 67.4 µM | LC50 (concentration killing 50% of cells) (M14): > 100 µM | TGI (M14): > 100 µM | GI50 (SN12C): 55.1 µM | LC50 (SN12C): > 100 µM | TGI (SN12C): > 100 µM | GI50 (HCT-15): 26.7 µM | TGI (HCT-15): > 100 µM | GI50 (SF-268 [2]): > 100 µM | TGI (SF-268 [2]): > 100 µM | CC50 (SF-268 [2]; [3]): > 100 µM
